# STAT1 inh: reduces IFN-gamma driven STAT1 reporter signal | 200,000 tested, 0.35% active | inhibition, % at 5.5 µM | NIH 3T3 STAT1-luciferase reporter, luminescence;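 active = inhibition above a set limit, the mean inhibition across all tested compounds plus 3 SD, cut at about 34% in these data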;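 note: 0% = IFN-gamma with DMSO and 100% = IFN-gamma with 300 µM nifuroxazide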
# HSP90 refold inh: blocks HSP90-mediated luciferase refolding in reticulocyte lysate; Rabbit reticulocyte lysate, luciferase refolding luminescence, 3 h; AID 1789; inhibition, % at 5.6 µM; 290,000 tested, 0.91% active;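 active = inhibition above the screen-wide mean plus 3 SD, computed separately per campaign, cut at about 16% in these data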;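 note: 0% = DMSO wells and 100% = 60 µM geldanamycin wells; inhibitors lower the luminescence because luciferase stays unfolded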
# STAT3 blocker: inhibitors of IL-6 induced STAT3 signaling. U3A cells, IL-6 STAT3-luciferase reporter, luminescence; host cell line lacks STAT1. inhibition, % at 5.5 µM. 190,000 tested, 0.89% active. AID 862;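 active = inhibition above the mean inhibition across all screened compounds plus 3 SD, cut at about 44% in these data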;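 note: 0% = DMSO only wells and 100% = 100 µM nifuroxazide control wells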
# STAT3 act: increases IL-6 driven STAT3 reporter signal | U3A cells, IL-6 STAT3-luciferase reporter, luminescence; 100% = signal with IL-6 EC80 alone | activation (% of control), % at 5.6 µM | 190,000 tested, 0.91% active;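 active = activation above the screen-wide mean of compound activation plus 3 SD, cut at about 130% in these data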;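 note: 0% = background luminescence of wells with medium and substrate only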
#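 Assay system – human STAT1-deficient U3A cells with stable STAT3-luciferase reporter · Also added – IL-6 (33 ng/mL) · Schedule – compound 1 h, then IL-6 6 h at 37 °C · Technique – reporter luminescence signal · Evaluation – % activation versus median of IL-6-stimulated wells · Benchmarks – IL-6-only wells as 100% reference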
# HSP90 inh confirm: confirmation of HSP90 inhibitors; shares compounds with HSP90 refold inh; rabbit reticulocyte lysate, luciferase refolding luminescence, 3 h; inhibition, % at 5.9 µM; 2,300 tested, 64% active; AID 1846; in the data active = inhibition above about 18%;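 note: 0% = vehicle wells and 100% = reference inhibitor wells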
# luciferase ctr: blocks native firefly luciferase in HSP90 counter-screen; shares compounds with HSP90 refold inh; purified native firefly luciferase, luminescence; inhibition, % at 5.9 µM; 2,300 tested, 48% active;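 active = inhibition above the mean inhibition of all tested sample wells plus 3 SD, cut at about 10% in these data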;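 note: 0% = DMSO with luciferase and 100% = wells lacking luciferase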
# Target sequence (P08659 whole entry, looked up): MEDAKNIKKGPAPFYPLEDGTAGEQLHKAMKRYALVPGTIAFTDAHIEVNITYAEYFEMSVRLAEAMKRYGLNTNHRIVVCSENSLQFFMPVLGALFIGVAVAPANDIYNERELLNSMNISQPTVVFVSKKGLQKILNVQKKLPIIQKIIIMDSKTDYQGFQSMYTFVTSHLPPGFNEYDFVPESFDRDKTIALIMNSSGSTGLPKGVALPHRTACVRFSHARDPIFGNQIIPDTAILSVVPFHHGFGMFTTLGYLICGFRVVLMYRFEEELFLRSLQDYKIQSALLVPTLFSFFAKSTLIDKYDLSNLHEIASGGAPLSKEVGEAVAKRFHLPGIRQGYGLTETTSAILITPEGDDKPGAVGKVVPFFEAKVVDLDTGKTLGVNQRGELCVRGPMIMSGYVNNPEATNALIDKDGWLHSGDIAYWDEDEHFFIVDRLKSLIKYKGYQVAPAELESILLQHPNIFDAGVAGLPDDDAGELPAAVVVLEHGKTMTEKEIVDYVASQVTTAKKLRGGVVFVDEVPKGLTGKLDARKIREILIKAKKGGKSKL
# Starred values were filed as active, the others as inactive; · = not tested or not shown. Only some compounds are listed: those with a hit (about 2% of all), similar ones and a draw of the others.
SMILES,STAT1 inh,HSP90 refold inh,STAT3 blocker,STAT3 act,HSP90 inh confirm,luciferase ctr
COc1cc(S(=O)(=O)NCc2ccncc2)ccc1Br,·,1,·,·,·,·
O=c1cc(-c2ccc(Cl)cc2)[nH][nH]1,-5,29*,6,98,4,-12
COc1ccc(-c2csc(NC(=O)c3ccccc3F)n2)cc1,·,33*,·,·,-11,-32
Cc1cc(NC2CCCC2)n2ncc(-c3ccccc3)c2n1,·,59*,·,·,71*,70*
C/C(=N/N=C1/NC(=O)CC(C(=O)O)S1)c1ccccc1 (configuration not stated),13,6,-2,101,·,·
Cc1ccc(C(=O)OCC(=O)c2cc(C)n(CC3CCCO3)c2C)cc1 (configuration not stated),-48,32*,-1,105,35*,32*
O=C(N/N=C\c1cc([N+](=O)[O-])ccc1N1CCOCC1)c1ccccn1,-6,2,14,97,·,·
Cc1ccc(NC(=O)C(OC(=O)c2cnc(C)cn2)c2ccccc2)c([N+](=O)[O-])c1 (configuration not stated),·,3,·,·,·,·
COc1cc(/C=N/NS(=O)(=O)c2ccc3ccccc3c2)ccc1OCc1ccc(C(=O)O)cc1,·,51*,·,·,-6,-13
S=C(NCc1cccnc1)c1ccccc1,·,19*,·,·,0,-2
CCOC(=O)N1CCC(C(=O)NNC(=O)c2ccc(Cl)cc2Cl)CC1,·,-3,·,·,·,·
CCC(C(=O)NCc1ccco1)N(C(=O)CNS(=O)(=O)c1ccc(C)cc1)c1ccccc1F (configuration not stated),·,1,·,·,·,·
C#CCN(C(=O)c1cc(COc2cccc(C(F)(F)F)c2)on1)C1CCCCC1,·,-2,·,·,·,·
CCOc1ccccc1NS(=O)(=O)c1ccc2c(c1)N(C)CCO2,·,-7,·,·,·,·
COc1ccc(C(=O)Nn2c(SCC(=O)c3ccc(Cl)cc3)nc3ccccc3c2=O)cc1,16,77*,26,82,53*,46*
Cc1ccc(C(=O)Nc2ccsc2C(=O)O)cc1,·,18*,·,·,13,-1
CCOC(=O)c1sc2nc(CC(=O)OC)nc(NCc3ccco3)c2c1C,2,3,13,91,·,·
O=C(Nc1ccc(N2CCCCC2)cc1)c1ccccn1,96*,92*,110*,9,93*,89*
O=C(Nc1ccc(S(=O)(=O)NCCc2ccccc2)cc1)c1ccco1,6,26*,18,87,-7,-9
COc1ccc(NC(=O)N2CCc3ccccc32)cc1,-18,19*,43,64,37*,23*
Cc1nn(-c2ccccc2)c2sc(-c3n[nH]c(=S)o3)cc12,-12,19*,-3,108,-14,-12
O=C(O)CNC(=O)c1ccc(NC(=O)/C(=C/c2ccccc2)NC(=O)c2ccco2)cc1,·,2,·,·,·,·
Cc1cccc2nc3c(nc12)-c1ccccc1C3=O,·,10,·,·,·,·
C/C(=N\NC(=O)c1ccc(NS(=O)(=O)c2cccs2)cc1)c1cccs1,-9,-1,-1,102,·,·
COc1cc(C(=O)Nc2nc(C)c(Cc3ccc4c(c3)OCO4)s2)cc(OC)c1OC,-9,-3,-6,104,·,·
SMILES,STAT1 inh,HSP90 refold inh,STAT3 blocker,STAT3 act,HSP90 inh confirm,luciferase ctr
O=C(COc1cc2oc(=O)c3c(c2cc1Cl)CCC3)NCc1ccccn1,·,-3,·,·,·,·
C[n+]1nc(Nc2ccccc2)sc1-c1ccc(O)cc1,·,17*,·,·,-8,-9
CC(C)(C)NC(=O)NC(=O)Cn1ccsc1=N,1,1,9,95,·,·
CNC(=S)N/N=C/c1ccc(-c2ccc(C(=O)O)cc2)o1,·,34*,·,·,37*,-2
COc1cc(N)c(Cl)cc1NC(=O)c1ccccc1,-8,7,9,98,·,·
Cc1ccc(C(=O)O/N=C(\N)c2ccccc2)c(Cl)c1,·,56*,·,·,80*,87*
Cc1nnc(N/N=C/c2cc(C)n(-c3ccc(F)cc3)c2C)n1N,-22,19*,-10,112,-6,-7
CC(C)(C)n1ncc2c(=O)n(CC(=O)NCc3ccccc3)cnc21,-55,21*,-2,105,37*,34*
CCCSc1ccc2nc(-c3ccccc3)cn2c1,79*,46*,103*,15,90*,83*
Cc1ccc(CCNC(=O)C2CCN(c3nn4c(=O)cc(C)nc4s3)CC2)cc1,-6,-1,11,94,·,·
Cc1cccn2cc(-c3ccc4c(c3)NC(=O)CO4)nc12,·,2,·,·,·,·
COc1ccc(-c2cc(=O)[nH][nH]2)cc1,-5,34*,-3,108,-4,-12
COC(=O)c1ccc2nc(Nc3nc4ccc(F)cc4s3)sc2c1,64*,83*,92*,24,90*,81*
Cc1cc(N2CCOCC2)n2ncc(-c3ccc(Cl)cc3)c2n1,·,35*,·,·,48*,55*
Cc1cc(C(=O)CSc2nn(-c3ccccc3)c(=S)s2)c(C)n1Cc1ccco1,1,1,-1,107,·,·
CCOC(=O)c1ccc(-c2c(-c3ccc4c(c3)OCO4)noc2C)cc1F,·,17*,·,·,2,-6
Cc1ccc2nc(-c3ccc(NC(=O)COC(=O)c4cncc(Br)c4)cc3)sc2c1,-48,0,8,98,·,·
Cc1cc(N2CCCCC2)n2ncc(-c3ccccc3)c2n1,-12,37*,48*,63,50*,54*
Cc1c(C(c2ccc(F)cc2)c2c(C)n(C)n(-c3ccccc3)c2=O)c(=O)n(-c2ccccc2)n1C,·,-1,·,·,·,·
C=CCc1ccc(OCCCCOc2ccc(C(=O)O)cc2)c(OC)c1,6,-1,7,97,·,·
Cc1cc(N2CCC(C)CC2)n2ncc(-c3ccccc3)c2n1,-35,45*,29,79,59*,56*
COc1ccc(C(=O)O)cc1S(=O)(=O)N1CCN(c2ccccn2)CC1,·,17*,·,·,-7,-13
COc1cc(C2C3=C(CCCC3=O)Nc3[nH]n(-c4ccccc4)c(=O)c32)ccc1OC(C)=O (configuration not stated),7,2,-1,104,·,·
N/C(=N\OC(=O)c1ccc2ccccc2c1)c1ccccn1,71*,66*,76*,39,59*,79*
Cc1nc(NC(=O)c2ccc(OCC(C)C)cc2)sc1Cc1ccc2c(c1)OCO2,-6,32*,2,102,7,-6
Cc1ccccc1NC1=CC(=O)CC(C)(C)C1,2,-4,3,100,·,·
Cc1ccc(CNc2nc3ccccc3s2)s1,51*,36*,75*,40,68*,61*

# Assay outcomes deposited in PubChem by The Scripps Research Institute Molecular Screening Center.
